{
  "source": "ChEMBL document CHEMBL1799956",
  "about": "“Convergent synthesis and biological evaluation of 2-amino-4-(3',4',5'-trimethoxyphenyl)-5-aryl thiazoles as microtubule targeting agents” (J Med Chem, 2011)",
  "key": {"Jurkat [1]": {"system": "Jurkat", "assay": "Cell cycle arrest in human Jurkat cells assessed as increase of cell population at G2/M phase after 24 hrs using propidium iodide staining by flow cytometry", "type": "functional, cell-based"}, "HeLa [2]": {"system": "HeLa", "assay": "Induction of apoptosis in human HeLa cells assessed as increase in mitochondrial ROS production at 100 nM after 48 hrs using H2DCFDA staining by flow cytometry", "type": "functional, cell-based"}, "HeLa [3]": {"system": "HeLa", "assay": "Induction of apoptosis in human HeLa cells assessed as reduction in p53 expression at […] after 24 hrs by Western blot analysis", "type": "functional, cell-based", "how_it_was_run": "(§1)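 Western blot of HeLa whole-cell lysates, separated by SDS-PAGE and probed with antibodies to p-γH2AX Ser139, p53 and p21waf/cip1. Cells were treated at the indicated concentrations for 24 or 48 h.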"}, "HeLa [4]": {"system": "HeLa", "assay": "Induction of apoptosis in human HeLa cells assessed activation of caspase 9 at […] after 24 hrs by Western blot analysis", "type": "functional, cell-based", "how_it_was_run": "(§2)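 Treated HeLa whole-cell lysates separated by SDS-PAGE and immunoblotted for PARP cleavage, Bcl-2, Bax, pro-caspase-9 and pro-caspase-2.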"}, "HeLa [5]": {"system": "HeLa", "assay": "Induction of apoptosis in human HeLa cells assessed as multinucleation at 10 uM after 24 to 48 hrs using Giemsa's staining by microscopic analysis", "type": "functional, cell-based", "how_it_was_run": "(§3)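 Giemsa staining, then light-microscope examination of cell morphology. HeLa and Jurkat cells were exposed to compound for 24 and 48 h. Magnification 60×.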"}, "HeLa [6]": {"system": "HeLa", "assay": "Induction of apoptosis in human HeLa cells assessed as decrease in Bax expression at […] after 48 hrs by Western blot analysis", "type": "functional, cell-based", "how_it_was_run": "as §2"}, "Tubulin (Homo sapiens) [7]": {"target": "T1, Tubulin (Homo sapiens) (UniProt P68371+Q9H4B7+P0DPH7+P68366+Q13509+Q71U36+P04350+Q3ZCM7+P07437+P68363+Q9BQE3+Q6PEY2+Q13885+Q9BVA1+Q9BUF5)", "assay": "Induction of microtubule disassembly with spherical morphology in human HeLa cells at 10 nM after 48 hrs using DAPI-staining by fluorescence microscopy", "type": "cell-based", "how_it_was_run": "(§4)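 HeLa cells were exposed to 10 or 100 nM compound for 24 or 48 h, then fixed. Microtubules were stained with FITC-conjugated anti-β-tubulin antibody and imaged by confocal/fluorescence microscopy at 60× magnification.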"}, "HeLa [8]": {"system": "HeLa", "assay": "Cell cycle arrest in human HeLa cells assessed as increase of cell population at G2/M phase after 24 hrs using propidium iodide staining by flow cytometry", "type": "functional, cell-based"}, "HeLa [9]": {"system": "HeLa", "assay": "Induction of morphological changes in human HeLa cells assessed as appearance of giant interphase with multiple nuclei of different sizes at 100 nM after 24 hrs using phalloidintetramethylrhodamine B isothiocyanate staining by microscopy", "type": "functional, cell-based", "how_it_was_run": "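HeLa cells were incubated with compound for 24 h. F-actin was stained with a phalloidin–tetramethylrhodamine B isothiocyanate conjugate and nuclei were counterstained with DAPI. Cells were then examined by fluorescence microscopy.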"}, "Tubulin (Homo sapiens) [10]": {"target": "T1, Tubulin (Homo sapiens)", "assay": "Induction of microtubule disassembly with spherical morphology in human HeLa cells at 10 nM after 24 hrs using DAPI-staining by fluorescence microscopy", "type": "cell-based", "how_it_was_run": "as §4"}, "HeLa [11]": {"system": "HeLa", "assay": "Induction of apoptosis in human HeLa cells assessed as increase in cell viability at 100 nM after 48 hrs by flow cytometry in presence of pan-caspase inhibitor z-VAD.fmk", "type": "functional, cell-based", "how_it_was_run": "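HeLa incubated 48 h with compound at 100 nM with or without z-VAD.fmk (100 μM); viability measured, mean ± SEM of three independent experiments.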"}, "Jurkat [12]": {"system": "Jurkat", "assay": "Cell cycle arrest in human Jurkat cells assessed as decrease of cell population at S phase at 1 to 100 nM after 48 hrs using propidium iodide staining by flow cytometry", "type": "functional, cell-based"}, "Jurkat [13]": {"system": "Jurkat", "assay": "Induction of apoptosis in human Jurkat cells assessed as formation of large cytoplasmic vacuoles at 10 uM after 24 to 48 hrs using Giemsa's staining by microscopic analysis", "type": "functional, cell-based", "how_it_was_run": "as §3"}, "Bos taurus": {"species": "Bos taurus", "assay": "Displacement of [3H]colchicine from bovine brain tubulin at 5 uM", "how_it_was_run": "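[3H]colchicine binding inhibition with tubulin at 1 μM, [3H]colchicine at 5 μM and test compound at 5 μM.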"}, "HeLa [14]": {"system": "HeLa", "assay": "Induction of apoptosis in human HeLa cells assessed activation of caspase 2 at 10 to 100 nM after 48 hrs by Western blot analysis"}, "Jurkat [15]": {"system": "Jurkat", "assay": "Induction of apoptosis in human Jurkat cells assessed as abnormal mitotic figures at 10 uM after 24 to 48 hrs using Giemsa's staining by microscopic analysis", "type": "functional, cell-based", "how_it_was_run": "as §3"}, "HeLa [16]": {"system": "HeLa", "assay": "Induction of apoptosis in human HeLa cells assessed as decrease in Bcl2 expression at […] after 24 hrs by Western blot analysis", "type": "functional, cell-based", "how_it_was_run": "as §2"}, "HeLa [17]": {"system": "HeLa", "assay": "Induction of apoptosis in human HeLa cells assessed as formation of large cells at 100 uM after 24 to 48 hrs using Giemsa's staining by microscopic analysis", "type": "functional, cell-based", "how_it_was_run": "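HeLa treated 48 h, Giemsa stained and examined by light microscopy at 60× magnification.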"}, "HeLa [18]": {"system": "HeLa", "assay": "Induction of apoptosis in human HeLa cells assessed as reduction in p53 expression at […] after 48 hrs by Western blot analysis", "type": "functional, cell-based", "how_it_was_run": "as §1"}, "LoVo [19]": {"system": "LoVo", "assay": "Antiproliferative activity against human LoVo cells assessed as growth inhibition after 72 hrs by MTT assay", "type": "functional, cell-based"}, "HeLa [20]": {"system": "HeLa", "assay": "Induction of apoptosis in human HeLa cells assessed as reduction in p21 expression at […] after 48 hrs by Western blot analysis", "type": "functional, cell-based", "how_it_was_run": "as §1"}, "LoVo [21]": {"system": "LoVo", "assay": "Antiproliferative activity against human doxorubicin-resistant LoVo cells overexpressing P-gp assessed as growth inhibition after 72 hrs by MTT assay", "type": "functional, cell-based"}, "HeLa [22]": {"system": "HeLa", "assay": "Induction of cell cycle arrest at G2/M phase in human HeLa cells assessed as decrease in phosphorylated Cdc2(Y15) expression at 10 to 100 nM after 48 hrs by Western blot analysis", "type": "functional, cell-based", "how_it_was_run": "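Immunoblot of HeLa lysates after 24 or 48 h of compound treatment at the indicated concentrations. Probed for cyclin B1, p-Cdc2 Y15 and Cdc25c. Slower-migrating Cdc25c bands were taken as a change in phosphorylation.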"}, "HeLa [23]": {"system": "HeLa", "assay": "Cell cycle arrest in human HeLa cells assessed as decrease of cell population at S phase at 100 nM after 24 hrs using propidium iodide staining by flow cytometry", "type": "functional, cell-based"}, "HeLa [24]": {"system": "HeLa", "assay": "Cell cycle arrest in human HeLa cells assessed as decrease of cell population at S phase at 1 to 100 nM after 48 hrs using propidium iodide staining by flow cytometry", "type": "functional, cell-based"}, "HeLa [25]": {"system": "HeLa", "assay": "Induction of apoptosis in human HeLa cells assessed as decrease in Bcl2 expression at […] after 48 hrs by Western blot analysis", "type": "functional, cell-based", "how_it_was_run": "as §2"}, "HeLa [26]": {"system": "HeLa", "assay": "Induction of apoptosis in human HeLa cells assessed as increase in annexin-V positive cells after 24 hrs by annexin-V-FITC and propidium iodide staining based flow cytometry", "type": "functional, cell-based", "how_it_was_run": "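Biparametric flow cytometry after annexin-V immunolabelling plus propidium iodide, separating live, early apoptotic, late apoptotic and necrotic cells; HeLa incubated for 24 or 48 h.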"}, "HeLa [27]": {"system": "HeLa", "assay": "Induction of apoptosis in human HeLa cells assessed as decrease in Bax expression at […] after 24 hrs by Western blot analysis", "type": "functional, cell-based", "how_it_was_run": "as §2"}, "HeLa [28]": {"system": "HeLa", "assay": "Cell cycle arrest in human HeLa cells assessed as decrease of cell population at G1 phase at 1 to 100 nM after 48 hrs using propidium iodide staining by flow cytometry", "type": "functional, cell-based"}, "Jurkat [29]": {"system": "Jurkat", "assay": "Induction of apoptosis in human Jurkat cells assessed as formation of large cells at 10 uM after 24 to 48 hrs using Giemsa's staining by microscopic analysis", "type": "functional, cell-based", "how_it_was_run": "as §3"}},
  "note": "Calls of active or inactive are those of the source. No cut-off for these calls is given here.",
  "data": [
    {"smiles": "CCOc1ccc(-c2sc(N)nc2-c2cc(OC)c(OC)c(OC)c2)cc1", "values": [
      {"measurement": "Activity", "setting": "Jurkat [1]", "value": "Dose-dependent effect"},
      {"measurement": "Activity", "setting": "HeLa [2]", "value": "Active"},
      {"measurement": "Activity", "setting": "HeLa [3]", "value": "inactive"},
      {"measurement": "Activity", "setting": "HeLa [4]", "value": "inactive"},
      {"measurement": "Activity", "setting": "HeLa [5]", "value": "Active"},
      {"measurement": "Activity", "setting": "HeLa [6]", "value": "Active"},
      {"measurement": "Activity", "setting": "Tubulin (Homo sapiens) [7]", "value": "Active"},
      {"measurement": "Activity", "setting": "HeLa [8]", "value": "Dose-dependent effect"},
      {"measurement": "Activity", "setting": "HeLa [9]", "value": "Active"},
      {"measurement": "Activity", "setting": "Tubulin (Homo sapiens) [10]", "value": "Active"},
      {"measurement": "Activity", "setting": "HeLa [11]", "value": "inactive"},
      {"measurement": "Activity", "setting": "Jurkat [12]", "value": "Active"},
      {"measurement": "Activity", "setting": "Jurkat [13]", "value": "Active"},
      {"measurement": "inhibition", "setting": "Bos taurus", "value": 95, "unit": "%"},
      {"measurement": "Activity", "setting": "HeLa [14]", "value": "Active"},
      {"measurement": "Activity", "setting": "Jurkat [15]", "value": "Active"},
      {"measurement": "Activity", "setting": "HeLa [16]", "value": "inactive"},
      {"measurement": "Activity", "setting": "HeLa [17]", "value": "Active"},
      {"measurement": "Activity", "setting": "HeLa [18]", "value": "Active"},
      {"measurement": "IC50", "setting": "LoVo [19]", "value": 0.7, "unit": "nM"},
      {"measurement": "Activity", "setting": "HeLa [20]", "value": "Active"},
      {"measurement": "IC50", "setting": "LoVo [21]", "value": 0.6, "unit": "nM"},
      {"measurement": "Activity", "setting": "HeLa [22]", "value": "Active"},
      {"measurement": "Activity", "setting": "HeLa [23]", "value": "Active"},
      {"measurement": "Activity", "setting": "HeLa [24]", "value": "Active"},
      {"measurement": "Activity", "setting": "HeLa [25]", "value": "Active"},
      {"measurement": "Activity", "setting": "HeLa [26]", "value": "Dose-dependent effect"},
      {"measurement": "Activity", "setting": "HeLa [27]", "value": "inactive"},
      {"measurement": "Activity", "setting": "HeLa [28]", "value": "Active"},
      {"measurement": "Activity", "setting": "Jurkat [29]", "value": "Active"}
    ]}
  ]
}
